Measured values of several laboratories.
Each line is one published result; the experiments were not run side by side.
Target: Histone deacetylase 1 (HDAC1, Homo sapiens, UniProt Q13547)

Structure (SMILES) | observed | action | method | endpoint | value
C/C=C1\NC(=O)[C@H]2CSSCC/C=C/[C@H](CC(=O)N[C@H](C(C)C)C(=O)N2)OC(=O)[C@H](C(C)C)NC1=O | cell-free assay |  |  | Kd | 3.17 nM
O=C(NO)c1ccc(NC(=O)C2(c3ccccc3)CCOCC2)c(F)c1 | enzyme activity | inhibitor |  | IC50 | 73 nM
CCCON(Cc1ccc(C(=O)NO)cc1)C(=O)Nc1ccc(N(C)C)cc1 | enzyme activity | inhibitor | fluorescence | IC50 | 715 nM
O=C(NO)c1ccc(NC(=O)C2(c3ccc(C(F)(F)F)c(F)c3)CCCC2)cc1 | enzyme activity | inhibitor |  | IC50 | 222 nM
CC(C)C[C@H]1CC(=O)N[C@@H](C)C(=O)N[C@@H](CCCCCC(=O)O)C(=O)N[C@@H](Cc2c[nH]c3ccccc23)C(=O)N1 | enzyme activity | inhibitor |  | IC50 | 100 nM
O=C(NO)c1ccc(NC(=O)C2(c3ccc(Cl)cc3)CCCC2)c(F)c1 | enzyme activity | inhibitor |  | IC50 | 774 nM
CCC[C@H](NC(=O)C1CN(C)C1)c1ncc(-c2cc3ccccc3nc2OC)[nH]1 | enzyme activity | inhibitor | fluorescence | IC50 | 280 nM
C=CCC[C@@H]1NC(=O)[C@H]2CCCN2C(=O)[C@H](Cc2ccccc2)NC(=O)C(C)(C)NC1=O | enzyme activity | inhibitor |  | IC50 | > 300000 nM
CCCC[C@H](NC(=O)C1CN(C)C1)c1ncc(-c2cc3ccccc3nc2OC)[nH]1 | enzyme activity | inhibitor |  | IC50 | 68 nM
Cc1nc2ccccc2n1Cc1ccc(C(=O)NO)cn1 | enzyme activity | inhibitor |  | IC50 | 27900 nM
O=C(CCCCCCC(=O)Nc1ccc([C@H]2O[C@@H](CSc3nc(-c4ccccc4)c(-c4ccccc4)o3)C[C@@H](c3ccc(CO)cc3)O2)cc1)NO | cell-free assay |  |  | Kd | > 30200 nM
CCCON(Cc1ccc(C(=O)NO)cc1)C(=O)Nc1ccccc1 | enzyme activity | inhibitor | fluorescence | IC50 | 742 nM
